From ChEMBL document CHEMBL1130878 (Bioorg Med Chem Lett, 1998)

Columns and labels:
Oryctolagus cuniculus = species: Oryctolagus cuniculus; experiment: Compound was evaluated for the functional assay performed by obtaining sarafotoxin 6c concentration-response curves [pA2(ETB)] in isolated rabbit jugularis vein
Rattus norvegicus [1] = experiment: Effect of compound on motor activity of spontaneously hypertensive rats after single oral administration of 0.1 mg/Kg dose; type: functional
Method in brief: (§1)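 Conscious spontaneously hypertensive rats were given a single oral dose at 12:00, with 5% arabic gum as the control vehicle. Heart rate and motor activity were monitored by telemetry. Change from a 3 h predrug period (9:00-12:00) was expressed as AUC0-12h (12:00-24:00). n = 6-13 per group, mean ± SEM, ANOVA with Dunnett's test vs control.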

Rattus norvegicus [2] = experiment: Compound was evaluated for AUC after treatment with oral dose of 2 mgkg to female wistar rats; type: ADME, organism-based; design: dose 2 mgkg, route oral; details: in vivo, 2 mg/kg
Method in brief: (§2)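 Male and female Wistar rats, n = 3 per group, received a single dose of either 1 mg/kg iv or 2 mg/kg orally. Plasma levels were followed after dosing. Half-life was taken over the interval 1-8 h post administration. Oral bioavailability was derived against the iv data.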

[3] = Compound was evaluated for clearance after treatment with iv dose of 1 mgkg to male wistar rats; type: ADME, organism-based; design: dose 1 mgkg, route intravenous; details: rat, in vivo, 1 mg/kg
Method in brief: as §2

Rattus norvegicus [4] = experiment: Compound was evaluated for AUC after treatment with iv dose of 1 mgkg to female wistar rats; type: ADME, organism-based; design: dose 1 mgkg, route intravenous; details: in vivo, 1 mg/kg
Method in brief: as §2

[5] = Compound was evaluated for maximum time to reach Cmax after treatment with oral dose of 2 mgkg to male wistar rats; type: ADME, organism-based; design: dose 2 mgkg, route oral; details: rat, in vivo, 2 mg/kg
Method in brief: as §2

Rattus norvegicus [6] = experiment: ET-1 induced increase in mean arterial pressure following 1 mg/kg oral administration of compound; type: functional, Artery
[7] = Compound was evaluated for clearance after treatment with iv dose of 1 mgkg to female wistar rats; type: ADME, organism-based; design: dose 1 mgkg, route intravenous; details: rat, in vivo, 1 mg/kg
Method in brief: as §2

[8] = Compound was evaluated for maximum time to reach Cmax after treatment with oral dose of 2 mgkg to female cynomolgus monkey; type: ADME, organism-based; design: dose 2 mgkg, route oral; details: cercopithecidae, in vivo, 2 mg/kg
Method in brief: (§3)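 A female cynomolgus monkey (n = 1) received a single dose of either 1 mg/kg iv or 2 mg/kg orally. Plasma concentration-time data gave Cmax, tmax, AUC, clearance and Vss. Half-life was calculated over 1-8 h post administration.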

[9] = Compound was evaluated for maximum concentration after treatment with oral dose of 2 mgkg to female cynomolgus monkey; type: ADME, organism-based; design: dose 2 mgkg, route oral; details: cercopithecidae, in vivo, 2 mg/kg
Method in brief: as §3

Rattus norvegicus [10] = experiment: Effect of compound on heart rate activity of spontaneously hypertensive rats after single oral administration of 1 mg/Kg dose; type: functional
Method in brief: as §1

Rattus norvegicus [11] = experiment: ET-1 induced increase in mean arterial pressure following 0.3 mg/kg oral administration of compound; type: functional, Artery
[12] = Compound was evaluated for AUC after treatment with oral dose of 2 mgkg to female cynomolgus monkey; type: ADME; details: cercopithecidae, in vivo
Method in brief: as §3

[13] = Compound was evaluated for half-life after treatment with iv dose of 1 mgkg to female cynomolgus monkey; type: ADME, organism-based; design: dose 1 mgkg, route intravenous; details: cercopithecidae, in vivo, 1 mg/kg
Method in brief: as §3

[14] = target: T1, Endothelin receptor type B (Sus scrofa, UniProt P35463); experiment: In vitro ability to inhibit specific [125I]ET1 binding to porcine kidney (inner medulla) membranes Endothelin B receptor
T1 sequence (P35463 whole entry): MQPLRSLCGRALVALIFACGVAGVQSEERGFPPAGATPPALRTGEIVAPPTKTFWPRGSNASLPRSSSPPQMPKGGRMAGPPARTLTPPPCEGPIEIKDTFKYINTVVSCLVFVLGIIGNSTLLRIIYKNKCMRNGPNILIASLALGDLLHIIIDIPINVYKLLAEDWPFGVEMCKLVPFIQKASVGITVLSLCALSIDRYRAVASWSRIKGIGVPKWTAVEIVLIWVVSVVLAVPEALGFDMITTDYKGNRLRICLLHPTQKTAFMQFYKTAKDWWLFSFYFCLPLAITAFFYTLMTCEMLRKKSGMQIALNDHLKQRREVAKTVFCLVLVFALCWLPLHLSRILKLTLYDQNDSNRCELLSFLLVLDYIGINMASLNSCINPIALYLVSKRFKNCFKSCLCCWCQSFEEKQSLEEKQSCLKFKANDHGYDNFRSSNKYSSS

Rattus norvegicus [15] = experiment: Effect of compound on motor activity of spontaneously hypertensive rats after single oral administration of 0.3 mg/Kg dose; type: functional
Method in brief: as §1

[16] = Compound was evaluated for half life after treatment with iv dose of 1 mgkg to male wistar rats; type: ADME, organism-based; design: dose 1 mgkg, route intravenous; details: rat, in vivo, 1 mg/kg
Method in brief: as §2

Rattus norvegicus [17] = experiment: Effect of compound on motor activity of spontaneously hypertensive rats after single oral administration of 10 mg/Kg dose; type: functional
Method in brief: as §1

Rattus norvegicus [18] = experiment: Effect of compound on heart rate activity of spontaneously hypertensive rats after single oral administration of 30 mg/Kg dose; type: functional
Method in brief: as §1

Rattus norvegicus [19] = experiment: Effect of compound on motor activity of spontaneously hypertensive rats after single oral administration of 0.03 mg/Kg dose; type: functional
Method in brief: as §1

Rattus norvegicus [20] = experiment: Effect of compound on heart rate activity of spontaneously hypertensive rats after single oral administration of 10 mg/Kg dose; type: functional
Method in brief: as §1

[21] = Compound was evaluated for maximum time to reach Cmax after treatment with oral dose of 2 mgkg to female wistar rats; type: ADME, organism-based; design: dose 2 mgkg, route oral; details: rat, in vivo, 2 mg/kg
Method in brief: as §2

Rattus norvegicus [22] = experiment: Compound was evaluated for AUC after treatment with oral dose of 2 mgkg to male wistar rats; type: ADME, organism-based; design: dose 2 mgkg, route oral; details: in vivo, 2 mg/kg
Method in brief: as §2

[23] = Compound was evaluated for maximum concentration after treatment with oral dose of 2 mgkg to male wistar rats; type: ADME, organism-based; design: dose 2 mgkg, route oral; details: rat, in vivo, 2 mg/kg
Method in brief: as §2

Endothelin-1 receptor = target: T2, Endothelin-1 receptor (Rattus norvegicus, UniProt P26684); experiment: In vitro ability to inhibit specific [125I]ET1 binding to rat aorta membranes Endothelin A receptor; type: tissue-based
T2 sequence (P26684 whole entry): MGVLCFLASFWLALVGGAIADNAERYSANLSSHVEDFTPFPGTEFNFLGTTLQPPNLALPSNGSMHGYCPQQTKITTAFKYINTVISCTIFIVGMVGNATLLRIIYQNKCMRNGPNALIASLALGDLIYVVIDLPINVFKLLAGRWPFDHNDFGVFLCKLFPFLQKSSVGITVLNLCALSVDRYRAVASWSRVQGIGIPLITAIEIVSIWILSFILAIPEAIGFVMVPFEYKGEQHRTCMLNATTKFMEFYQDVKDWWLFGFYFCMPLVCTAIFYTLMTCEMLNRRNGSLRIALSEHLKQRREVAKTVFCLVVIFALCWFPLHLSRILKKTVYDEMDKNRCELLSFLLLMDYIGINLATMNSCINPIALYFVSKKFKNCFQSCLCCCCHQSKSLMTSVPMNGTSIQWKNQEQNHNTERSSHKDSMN

Rattus norvegicus [24] = experiment: Effect of compound on heart rate activity of spontaneously hypertensive rats after single oral administration of 0.3 mg/Kg dose; type: functional
Method in brief: as §1

Rattus norvegicus [25] = experiment: Effect of compound on heart rate activity of spontaneously hypertensive rats after single oral administration of 3 mg/Kg dose; type: functional
Method in brief: as §1

Rattus norvegicus [26] = experiment: Effect of compound on motor activity of spontaneously hypertensive rats after single oral administration of 1 mg/Kg dose; type: functional
Method in brief: as §1

Rattus norvegicus [27] = experiment: Effect of compound on motor activity of spontaneously hypertensive rats after single oral administration of 30 mg/Kg dose; type: functional
Method in brief: as §1

[28] = Compound was evaluated for volume of distribution (steady state) after treatment with iv dose of 1 mgkg to male wistar rats; type: ADME, organism-based; design: dose 1 mgkg, route intravenous; details: rat, in vivo, 1 mg/kg, read-out: Vss
Method in brief: as §2

Rattus norvegicus [29] = experiment: Effect of compound on motor activity of spontaneously hypertensive rats after single oral administration of 3 mg/Kg dose; type: functional
Method in brief: as §1

Rattus norvegicus [30] = experiment: Effect of compound on heart rate activity of spontaneously hypertensive rats after single oral administration of 0.1 mg/Kg dose; type: functional
Method in brief: as §1

[31] = Compound was evaluated for volume of distribution (steady state) after treatment with iv dose of 1 mgkg to female cynomolgus monkey; type: ADME, organism-based; design: dose 1 mgkg, route intravenous; details: cercopithecidae, in vivo, 1 mg/kg, read-out: Vss
Method in brief: as §3

Rattus norvegicus [32] = experiment: ET-1 induced increase in mean arterial pressure following 0.1 mg/kg oral administration of compound; type: functional, Artery
Rattus norvegicus [33] = species: Rattus norvegicus; experiment: Compound was evaluated for the functional assay performed by obtaining ET-1 concentration-response curves [pA2(ETA)] in isolated rat aortic rings; details: Aorta, read-out: pA2 (converted)
Method in brief: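 Functional ETA assay: ET-1 concentration-response curves in isolated rat aortic rings with the endothelium removed. Antagonism is expressed as pA2.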

[34] = Compound was evaluated for clearance after treatment with iv dose of 1 mgkg to female cynomolgus monkey; type: ADME, organism-based; design: dose 1 mgkg, route intravenous; details: cercopithecidae, in vivo, 1 mg/kg
Method in brief: as §3

[35] = Compound was evaluated for AUC after treatment with iv dose of 1 mgkg to female cynomolgus monkey; type: ADME, organism-based; design: dose 1 mgkg, route intravenous; details: cercopithecidae, in vivo, 1 mg/kg
Method in brief: as §3

Rattus norvegicus [36] = experiment: ET-1 induced increase in mean arterial pressure following 3 mg/kg oral administration of compound; type: functional, Artery
[37] = Compound was evaluated for half life after treatment with iv dose of 1 mgkg to female wistar rats; type: ADME, organism-based; design: dose 1 mgkg, route intravenous; details: rat, in vivo, 1 mg/kg
Method in brief: as §2

Rattus norvegicus [38] = experiment: Effect of compound on heart rate activity of spontaneously hypertensive rats after single oral administration of 0.03 mg/Kg dose; type: functional
Method in brief: as §1

[39] = Compound was evaluated for maximum concentration after treatment with oral dose of 2 mgkg to female wistar rats; type: ADME, organism-based; design: dose 2 mgkg, route oral; details: rat, in vivo, 2 mg/kg
Method in brief: as §2

Rattus norvegicus [40] = experiment: Compound was evaluated for AUC after treatment with iv dose of 1 mgkg to male wistar rats; type: ADME, organism-based; design: dose 1 mgkg, route intravenous; details: in vivo, 1 mg/kg
Method in brief: as §2

[41] = Compound was evaluated for volume of distribution (steady state) after treatment with iv dose of 1 mgkg to female wistar rats; type: ADME, organism-based; design: dose 1 mgkg, route intravenous; details: rat, in vivo, 1 mg/kg, read-out: Vss
Method in brief: as §2

With `COc1ccc(C(=O)/C(Cc2cc(OC)c(OC)c(OC)c2)=C(\C(=O)[O-])c2ccc3nsnc3c2)cc1F.[Na+]` the Kb (Oryctolagus cuniculus) was 1000 nM, the AUC0-12h ΔMA (Rattus norvegicus [1]) was -72 units·h and the AUC (Rattus norvegicus [2]) was 21300 ng·h/mL. For the same compound, the clearance [3] was 6.67 mL/min/kg, the AUC (Rattus norvegicus [4]) was 15400 ng·h/mL and the Tmax [5] was 30 min. For the same compound, the “Mean arterial blood pressure” value (Rattus norvegicus [6]) was 11 mmHg, the clearance [7] was 1.67 mL/min/kg and the Tmax [8] was 30 min. For the same compound, the Cmax [9] was 3830 ng/mL, the AUC0-12h ΔHR (Rattus norvegicus [10]) was -344 min-1·h and the “Mean arterial blood pressure” value (Rattus norvegicus [11]) was 24 mmHg. For the same compound, the AUC [12] was 4260 ng·h/mL, the half-life [13] was 60 min and the IC50 [14] was 160 nM. The AUC0-12h ΔMA (Rattus norvegicus [15]) was -93 units·h, the half-life [16] was 96 min and the AUC0-12h ΔMA (Rattus norvegicus [17]) was -131 units·h. For the same compound, the AUC0-12h ΔHR (Rattus norvegicus [18]) was -260 min-1·h, the AUC0-12h ΔMA (Rattus norvegicus [19]) was -97 units·h and the AUC0-12h ΔHR (Rattus norvegicus [20]) was -349 min-1·h. The Tmax [21] was 30 min, the AUC (Rattus norvegicus [22]) was 1630 ng·h/mL and the Cmax [23] was 1010 ng/mL. For the same compound, the IC50 (Endothelin-1 receptor) was 0.032 nM, the AUC0-12h ΔHR (Rattus norvegicus [24]) was -413 min-1·h and the AUC0-12h ΔHR (Rattus norvegicus [25]) was -356 min-1·h. It also gave an AUC0-12h ΔMA (Rattus norvegicus [26]) of -131 units·h, an AUC0-12h ΔMA (Rattus norvegicus [27]) of -99 units·h and a Vd [28] of 0.5 L/kg. It also gave an AUC0-12h ΔMA (Rattus norvegicus [29]) of -102 units·h, an AUC0-12h ΔHR (Rattus norvegicus [30]) of -341 min-1·h and a Vd [31] of 0.1 L/kg. The “Mean arterial blood pressure” value (Rattus norvegicus [32]) was 32 mmHg, the Kb (Rattus norvegicus [33]) was 0.316 nM and the clearance [34] was 5 mL/min/kg. For the same compound, the AUC [35] was 3300 ng·h/mL, the “Mean arterial blood pressure” value (Rattus norvegicus [36]) was 7 mmHg and the half-life [37] was 102 min. It also gave an AUC0-12h ΔHR (Rattus norvegicus [38]) of -384 min-1·h, a Cmax [39] of 3160 ng/mL and an AUC (Rattus norvegicus [40]) of 2500 ng·h/mL. For the same compound, the Vd [41] was 0.2 L/kg.
